pIC50: −log10 of the molar value.
Target: T1, Inhibitor of nuclear factor kappa-B kinase subunit beta (Homo sapiens, UniProt O14920)
T1 sequence (O14920 whole entry): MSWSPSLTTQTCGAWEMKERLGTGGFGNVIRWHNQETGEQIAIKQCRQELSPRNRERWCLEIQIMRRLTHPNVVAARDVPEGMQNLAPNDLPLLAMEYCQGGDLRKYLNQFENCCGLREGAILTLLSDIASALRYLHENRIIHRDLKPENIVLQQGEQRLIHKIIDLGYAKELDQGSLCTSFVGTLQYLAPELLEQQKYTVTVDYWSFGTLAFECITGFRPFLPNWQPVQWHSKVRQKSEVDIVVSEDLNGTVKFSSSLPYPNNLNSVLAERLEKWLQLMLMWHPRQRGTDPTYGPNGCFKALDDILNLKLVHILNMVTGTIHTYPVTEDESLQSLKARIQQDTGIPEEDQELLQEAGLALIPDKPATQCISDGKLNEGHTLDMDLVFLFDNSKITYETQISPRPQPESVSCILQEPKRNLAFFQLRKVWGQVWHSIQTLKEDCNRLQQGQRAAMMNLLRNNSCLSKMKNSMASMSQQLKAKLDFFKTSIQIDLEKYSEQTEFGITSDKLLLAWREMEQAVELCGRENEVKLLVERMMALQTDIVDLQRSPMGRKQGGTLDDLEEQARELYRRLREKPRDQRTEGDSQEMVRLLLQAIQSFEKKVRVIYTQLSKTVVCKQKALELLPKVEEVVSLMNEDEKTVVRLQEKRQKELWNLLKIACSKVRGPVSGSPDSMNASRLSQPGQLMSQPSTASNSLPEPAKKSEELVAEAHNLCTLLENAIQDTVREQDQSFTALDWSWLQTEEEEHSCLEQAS
Assay: Inhibition of FLAG-tagged human recombinant IKKbeta phosphorylation expressed in baculovirus infected insect Sf9 cells after 1 hr by luminescence assay
Procedure, shortened: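 Reaction run 1 h at room temperature in 25 mmol/l HEPES pH 7.5, 10 mmol/l Mg acetate, DTT, 0.01% BSA and 0.01% Tween20, with 500 nmol ATP and GST-IκBα substrate. Kinase-Glo added, 10 min, luminescence from remaining ATP measured.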

pIC50 | SMILES
5.92 | C/C=C(\C)C(=O)O[C@@H]1CC(C)(C)C[C@H]2C3=CC[C@@H]4[C@@]5(C)CC[C@H](OC(=O)/C=C/c6ccccc6)C(C)(C)[C@@H]5CC[C@@]4(C)[C@]3(C)CC[C@@]12C(=O)O
6.03 | CC(C)=CC(=O)O[C@@H]1CC(C)(C)C[C@H]2C3=CC[C@@H]4[C@@]5(C)CC[C@H](OC(=O)/C=C/c6ccccc6)C(C)(C)[C@@H]5CC[C@@]4(C)[C@]3(C)CC[C@@]12C(=O)O

SMILES | pIC50
C/C=C(\C)C(=O)O[C@@H]1CC(C)(C)C[C@H]2C3=CC[C@@H]4[C@@]5(C)CC[C@H](O)C(C)(C)[C@@H]5CC[C@@]4(C)[C@]3(C)CC[C@@]12C(=O)O | 5.58

From BindingDB's records for doi:10.1016/j.ejmech.2013.12.052 (Jaypee University of Information Technology, 2014)
